{
  "source": "paper PMC7048954",
  "about": "(Drug Design, Development and Therapy, 2020)",
  "key": {"Huh 5.15 replicon cells": {"test_system": "Huh 5.15 replicon cells", "assay": "MTT assay of cellular viability and proliferation", "type": "cell-based, human", "outline": "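Replicon cells were seeded semi-confluent, attached overnight, then given compound at 10 or 20 μM or vehicle, in triplicate or quadruplicate. MTT was added at 24 and 48 h and absorbance read at 570 nm. Blanks containing vehicle plus compound were subtracted, and viable cells were expressed relative to vehicle controls.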"}, "[1]": {"test_system": "HCV replicon (Huh 5.15NS, sub-genomic HCV RNA genotype 1b)", "assay": "HCV RNA replication in replicon cells, real-time RT-PCR", "type": "cell-based", "details": "Hepatitis C virus, GETYPE1B, read-out: inhibition in replicon assays", "outline": "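Huh 5.15NS cells carrying subgenomic genotype 1b HCV RNA were seeded, left to attach overnight and treated in log phase for 48 h with compound (DMSO stock diluted into medium) or vehicle. Total RNA was extracted with Trizol and DNase-treated, then HCV RNA was measured by SYBR green real-time RT-PCR using ΔCT against GAPDH. EC50 came from sigmoidal regression, with 3–5 determinations per point and a known NS3-4A inhibitor as positive control.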"}, "[2]": {"molecular_target": "HCV NS3-4A protease genotype 1B (Hepatitis C virus genotype 1b, UniProt P26663)", "assay": "Recombinant NS3-4A protease FRET assay", "type": "biochemical", "details": "compared with biliverdin"}, "[3]": {"molecular_target": "NS3-4A protease V36M mutant (Hepatitis C virus genotype 1b, UniProt P26663, V1062M)", "assay": "Mutant recombinant NS3-4A protease fluorometric assay, V36M", "type": "biochemical, HCV", "details": "V36M vs WT", "outline": "(§1)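 Recombinant wild-type and mutant NS3-4A proteases were run side by side in a SensoLyte FRET assay across a range of compound concentrations. Excitation/emission of 591/622, 490/520 or 340/490 nm was chosen empirically for each compound, and parallel compound-only wells corrected for autofluorescence. Compound came from DMSO stock diluted into assay buffer, with vehicle controls.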"}, "[4]": {"test_system": "HCV proteins NS3-4A and core", "assay": "Western blot for HCV proteins in infected Huh 7.5 cells and Huh 5.15NS replicons", "type": "cell-based", "details": "MPP 10 µM; J6/JFH infected Huh 7.5 cells 48 hrs, Huh 5.15NS replicons 24 hrs", "outline": "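Cells in log phase were treated with compound, then lysed. HCV proteins were detected by Western blot with anti-NS3-4A antibodies and enhanced chemiluminescence.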"}, "[5]": {"molecular_target": "NS3-4A protease A156T mutant (Hepatitis C virus genotype 1b, UniProt P26663, A1182T)", "assay": "Mutant recombinant NS3-4A protease fluorometric assay, A156T", "type": "biochemical, HCV", "details": "A156T vs WT", "outline": "as §1"}, "[6]": {"molecular_target": "NS3-4A protease T54A mutant (Hepatitis C virus genotype 1b, UniProt P26663, T1080A)", "assay": "Mutant recombinant NS3-4A protease fluorometric assay, T54A", "type": "biochemical, HCV", "details": "T54A vs WT", "outline": "as §1"}, "NS3 protease [7]": {"test_system": "NS3 protease", "details": "less effective for genotype 3; cited from earlier work"}, "NS3 protease [8]": {"test_system": "NS3 protease", "details": "compared with bilirubin; cited from earlier work"}},
  "data": [
    {"smiles": "CC(C)(C)OC(=O)N[C@H]1CCCCC/C=C\\[C@@H]2C[C@@]2(C(=O)NS(=O)(=O)C2CC2)NC(=O)[C@@H]2C[C@@H](OC(=O)N3Cc4cccc(F)c4C3)CN2C1=O", "note": "[Danoprevir, reference compound]", "values": [
      {"measurement": "effects on viable cells", "setting": "Huh 5.15 replicon cells; 24 or 48 hrs, concentrations equivalent or in excess of EC50", "result": "little if any effects"},
      {"measurement": "inhibition at 0.01 µM", "setting": "[1]", "result": "80 to 90", "unit": "%"}
    ]},
    {"smiles": "C=CC1=C(C)C2=Cc3c(C=C)c(C)c4[n]3[Zn][n]3c(c(C)c(CCC(=O)O)c3=CC3=NC(=C4)C(C)=C3CCC(=O)O)=CC1=N2", "note": "[ZnPP, Zn protoporphyrin]", "values": [
      {"measurement": "Ki, fold stronger than biliverdin", "setting": "[2]", "result": "10–20 fold"},
      {"measurement": "inhibition of mutant protease compared to wild-type enzyme", "setting": "[3]", "result": "same fidelity as the wild-type enzyme"},
      {"measurement": "expression of HCV proteins NS3-4A and core (Western blot)", "setting": "[4]", "result": "decreased expression"},
      {"measurement": "inhibition of mutant protease compared to wild-type enzyme", "setting": "[5]", "result": "same fidelity as the wild-type enzyme"},
      {"measurement": "inhibition of mutant protease compared to wild-type enzyme", "setting": "[6]", "result": "same fidelity as the wild-type enzyme"},
      {"measurement": "reduction of the amount of viable cells", "setting": "Huh 5.15 replicon cells; 10 or 20 μM, 24 and 48 hrs intervals", "result": "40–50%"}
    ]},
    {"smiles": "C=C[C@@H]1C[C@]1(NC(=O)[C@@H]1C[C@@H]2CN1C(=O)[C@H](C(C)(C)C)NC(=O)O[C@@H]1C[C@H]1CCCCCc1nc3ccc(OC)cc3nc1O2)C(=O)NS(=O)(=O)C1CC1", "note": "[grazoprevir]", "values": [
      {"measurement": "difference in Ki, genotype 3 as compared to genotype 1", "setting": "NS3 protease [7]", "result": 90, "unit": "fold"}
    ]},
    {"smiles": "C=CC1=C(C)/C(=C/C2=NC(=C\\c3[nH]c(/C=C4\\NC(=O)C(C)=C4C=C)c(C)c3CCC(=O)O)/C(CCC(=O)O)=C2C)NC1=O", "note": "[BV, biliverdin]", "values": [
      {"measurement": "IC50 for NS3 protease, fold less than BR", "setting": "NS3 protease [8]", "result": 30, "unit": "fold"}
    ]},
    {"smiles": "C=CC1=C(C)c2cc3[n-]c(cc4[n-]c(cc5nc(cc1n2)C(C)=C5C=C)c(C)c4CCC(=O)O)c(CCC(=O)O)c3C.[Fe+2]", "note": "[FePP, Iron protoporphyrin]", "values": [
      {"measurement": "reduction of viable cells", "setting": "Huh 5.15 replicon cells; 10 or 20 μM, by 48 hrs", "result": "12–19%"}
    ]}
  ]
}
